B1: tRNA (parent)
chain: GUUCCGUUGGCGUAAUGGUAACGCGUCUCCCUCCUAAGGAGAAGACUGCGGGUUCGAGUCCCGUACGGAACG

Variants of: B1
Test: yeast fitness, log relative to wild type (ln ratio); higher = fitter; tRNA-Arg(CCU), competitive growth, 37 C, 1 M NaCl
Outline: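 Two independent transformations put a combinatorial tRNA-Arg(CCU) variant library on a HIS3 centromeric plasmid into BY4742 lacking the chromosomal gene. Pools were grown in SC-HIS at 30 °C for 4 generations, then in SC-HIS 1M NaCl at 37 °C for ~6.5 generations (~26.5 h), with three outputs taken per input. Fitness compares a genotype's generations with the wild type's as a natural log ratio. Those generations are OD-scaled log2 output/input frequencies, inverse-variance weighted across replicates, from 125 bp paired-end Illumina counts.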

Going from U2C C27U A43C C46U C66A A70G C71U to G6A C27U A70U, the “yeast fitness (ln)” value falls from -0.105 to -0.17.

Compared with U2G C27U A43C C46U C66U A69G A70G, U2C C27U C66A A70U is higher in “yeast fitness (ln)” value: -0.275 for the first, -0.0861 for the second.

Compared with C27U A43C C66A A70G, U2G A43C C46U C66U A70G C71U is lower in “yeast fitness (ln)” value: -0.135 for the first, -0.156 for the second.

First: G1A G6U C46U C66A A69G A70U
Second: U2G G6U C27U C46U C66A A69G A70G
The “yeast fitness (ln)” value of the first is higher: -0.106 for the first, -0.214 for the second.

Going from G6A C46U A69G to U2C G6U C66U A70U C71U, the “yeast fitness (ln)” value rises from -0.469 to -0.233.

Compared with G1A G6A C27U A43C C46U C66U C71U, G1A U2G G6A C27U A43C C66U A70G C71U is lower in “yeast fitness (ln)” value: -0.166 for the first, -0.479 for the second.

Going from G1A U2C G6U C66A C71U to U2C C27U C46U A70G C71U, the “yeast fitness (ln)” value rises from -0.115 to -0.0224.

Going from G1A G6A C46U A69G A70G C71U to G1A G6A A43C C46U C66U A69G A70G, the “yeast fitness (ln)” value falls from -0.129 to -0.184.

Compared with A69G A70G C71U, G1A U2C C27U A43C C46U C66U A70U is higher in “yeast fitness (ln)” value: -0.222 for the first, -0.0712 for the second.

Going from G1A U2G G6A A43C C46U C66A A70G C71U to G1A U2G C46U A69G C71U, the “yeast fitness (ln)” value rises from -0.169 to -0.0958.

First: G6A A43C C46U A69G C71U
Second: G6A C27U A43C C66U A69G A70U C71U
The “yeast fitness (ln)” value of the first is higher: -0.171 for the first, -0.529 for the second.

First: G6U C27U A43C C66U C71U
Second: A43C A69G A70U C71U
The “yeast fitness (ln)” value of the first is lower: -0.34 for the first, -0.337 for the second.

Compared with G1A U2G G6A C27U C46U C66U A69G C71U, G1A U2G G6A C66U C71U is higher in “yeast fitness (ln)” value: -0.332 for the first, -0.146 for the second.

Going from U2G G6U C66U C71U to G1A U2G A43C C46U C66U A69G A70U C71U, the “yeast fitness (ln)” value falls from -0.203 to -0.341.

Compared with G6A A43C C66A A70G C71U, G6U C27U A43C A70U is lower in “yeast fitness (ln)” value: -0.275 for the first, -0.309 for the second.

Going from U2G G6U C27U A69G A70U C71U to U2G G6U C27U A43C C46U C66A A69G A70U C71U, the “yeast fitness (ln)” value rises from -0.515 to -0.386.

Compared with U2G G6U C27U C46U C66A, U2G G6U C27U C46U C66U is lower in “yeast fitness (ln)” value: -0.144 for the first, -0.147 for the second.

First: G1A G6U C27U A43C C46U C71U
Second: C27U A43C C46U C66U A70G
The “yeast fitness (ln)” value of the first is lower: -0.212 for the first, -0.115 for the second.

First: U2G A43C C66U A69G A70U C71U
Second: G1A U2G G6U A43C C66U A69G A70U
The “yeast fitness (ln)” value of the first is lower: -0.468 for the first, -0.255 for the second.

Compared with G6U C46U A69G, G1A U2C C27U A43C C46U C66A A70G is higher in “yeast fitness (ln)” value: -0.397 for the first, -0.102 for the second.

First: U2C G6U C66A A70G C71U
Second: C27U C66A A70U
The “yeast fitness (ln)” value of the first is higher: -0.0156 for the first, -0.0748 for the second.

Going from G6A A43C C66U A70U C71U to U2C G6U C27U A43C A69G A70G, the “yeast fitness (ln)” value rises from -0.384 to -0.242.

Compared with G1A G6U A43C A69G C71U, G1A U2C A70U is higher in “yeast fitness (ln)” value: -0.28 for the first, -0.096 for the second.

First: U2C G6U C27U C66A A70G
Second: G1A U2G G6U C27U C66U A69G A70U C71U
The “yeast fitness (ln)” value of the first is higher: -0.0277 for the first, -0.407 for the second.

First: G6U C27U A43C C66U A70U
Second: U2G G6A A43C C66A A69G A70G C71U
The “yeast fitness (ln)” value of the first is lower: -0.259 for the first, -0.154 for the second.

First: G1A G6A C46U C66U A69G C71U
Second: G1A G6A C46U A69G C71U
The “yeast fitness (ln)” value of the first is higher: -0.0213 for the first, -0.252 for the second.

Compared with U2C G6U C27U A43C C46U C66A A70G C71U, C27U C46U C66A A69G A70G is lower in “yeast fitness (ln)” value: -0.0138 for the first, -0.124 for the second.

Going from G1A A43C C46U A69G to G6U C66U A70G, the “yeast fitness (ln)” value falls from -0.261 to -0.383.

Going from U2C C27U C46U C66A A69G A70G C71U to G1A U2C A43C C66U A70U, the “yeast fitness (ln)” value falls from -0.106 to -0.169.

Going from U2G G6A C27U A43C C46U A70G to U2C G6A C27U A43C C66U A70G, the “yeast fitness (ln)” value rises from -0.145 to -0.0396.

Compared with G1A G6A C27U A43C C46U A70U C71U, G1A U2G C27U A43C C46U C66U A69G C71U is lower in “yeast fitness (ln)” value: -0.263 for the first, -0.383 for the second.

Going from U2G G6U C27U A43C C66A A69G A70U C71U to U2C C27U C66A C71U, the “yeast fitness (ln)” value rises from -0.382 to -0.146.

Compared with G1A U2G G6U A43C C46U C66U A69G A70U C71U, U2C C27U A43C C66U A69G A70G C71U is higher in “yeast fitness (ln)” value: -0.499 for the first, -0.288 for the second.

Going from U2C G6A C27U A43C C46U C66U A69G A70G to G1A G6A C46U C66U A70U C71U, the “yeast fitness (ln)” value falls from -0.0296 to -0.0831.

Going from U2G A43C C66U A70G to U2C G6U A43C C66A A69G A70G C71U, the “yeast fitness (ln)” value rises from -0.156 to -0.0618.

First: G1A G6U A43C C66U A70U
Second: G1A G6U A43C C66U A70G
The “yeast fitness (ln)” value of the first is higher: -0.212 for the first, -0.339 for the second.

First: U2G G6U C27U A43C A70G C71U
Second: G1A U2G G6A C27U C66U C71U
The “yeast fitness (ln)” value of the first is higher: -0.329 for the first, -0.344 for the second.

First: G6A A70U C71U
Second: G1A U2G G6A A43C C46U C66U A70U
The “yeast fitness (ln)” value of the first is higher: -0.14 for the first, -0.306 for the second.

Going from U2G G6A C27U A43C C46U C66U A69G C71U to G1A C66A C71U, the “yeast fitness (ln)” value rises from -0.377 to -0.113.

Going from G6A C27U A43C C46U A70G C71U to G6U C27U A43C C46U A70U C71U, the “yeast fitness (ln)” value falls from -0.25 to -0.336.

Compared with G1A C27U A43C A69G A70G C71U, G1A U2C G6A C27U C46U A70G C71U is higher in “yeast fitness (ln)” value: -0.299 for the first, -0.0986 for the second.

First: G1A U2G G6U C46U C66A A70U
Second: U2G G6U C27U C46U A70G C71U
The “yeast fitness (ln)” value of the first is higher: -0.234 for the first, -0.262 for the second.

From the RNAGym collection of RNA variant scans (doi:10.1038/s41586-018-0170-7)
